Laboratory results from ChEMBL document CHEMBL1142692, “Synthesis and biological evaluation of meperidine analogues at monoamine transporters” (J Med Chem, 2005).
Values joined by “and” are separate entries in the source; they are usually repeats but may differ in a detail not shown here. Identical values can stand only once.

Columns and labels:
Mu-type opioid receptor [1] = target: T1, Mu-type opioid receptor (Homo sapiens, UniProt P35372); assay: Percent inhibition of [3H]DAMGO binding to rat brain mu-opioid receptor at 100 uM; details: target entry is the homologue from another species
Mu-type opioid receptor [2] = target: T1, Mu-type opioid receptor; assay: Inhibition of [3H]DAMGO binding to mu-opioid receptor at 100 uM
Mu-type opioid receptor [3] = target: T1, Mu-type opioid receptor; assay: Inhibition of [3H]-DAMGO binding to mu opioid receptor at 10 uM
[4] = Ratio of binding affinity of mu-opioid receptor and dopamine taransporter
[5] = Ratio of binding affinity of mu-opioid receptor and serotonin transporter
[6] = target: T2, Monoamine transporters; serotonin & dopamine (Homo sapiens) (UniProt P31645+Q01959); assay: Ratio of binding affinity of dopamine and serotonin transporters; type: protein assay
In short: (§1)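 Ratio of Ki values, DAT/SERT. DAT Ki from [3H]WIN 35,428 (1.5 nM) competition in rat caudate-putamen membranes on ice, 1 h. SERT Ki from [3H]paroxetine (0.2 nM) binding to rat midbrain membranes, 90 min at room temperature, with 1 µM citalopram defining nonspecific binding.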

[7] = target: T3, Sodium-dependent dopamine transporter (Rattus norvegicus, UniProt P23977); assay: Inhibitory concentration against [3H]dopamine uptake in rat brain tissue; type: functional, tissue-based
In short: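 Rat caudate-putamen chopped into 225 µm slices, suspended in Krebs-HEPES buffer pregassed with 95% O2/5% CO2 at 37 °C. Tissue preincubated 5 min with or without drug (highest 100 µM), then [3H]dopamine (15 nM final) added for 5 min. Stopped with ice-cold buffer and filtration; accumulated label extracted and counted by scintillation; filter binding subtracted. Three experiments in triplicate.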

Mu-type opioid receptor [8] = target: T1, Mu-type opioid receptor; assay: Inhibition of [3H]DAMGO binding to mu-opioid receptor
[9] = Ratio of binding affinity of mu-opioid receptor and dopamine transporter
[10] = target: T3, Sodium-dependent dopamine transporter; assay: Inhibitory concentration against [3H]DA uptake in rat brain tissue; type: functional, tissue-based
In short: (§2)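 Rat caudate-putamen chopped into 225 µm slices, suspended in oxygenated modified Krebs-HEPES buffer at 37 °C. Tissue preincubated 5 min with drug, then [3H]dopamine (final 15 nM) added for 5 min. Uptake stopped with ice-cold buffer and filtration; accumulated label extracted and counted by liquid scintillation. Specific uptake reported after subtracting filter binding. Single-concentration values are % inhibition at 100 µM.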

[11] = target: Norepinephrine transporter (Rattus norvegicus) (UniProt Q9WTR4); assay: Percent inhibition of [3H]nisoxetine binding to norepinephrine transporter at 10 uM
[12] = target: T4, Norepinephrine transporter (Rattus norvegicus, UniProt Q9WTR4); assay: Inhibition of [3H]-nisoxetine binding to rat norepinephrine transporter
In short: (§3)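 Male Sprague-Dawley rat frontal cortex membranes in 50 mM Tris, 120 mM NaCl, 5 mM KCl, pH 7.4, 8 mg tissue per tube. Incubated with [3H]nisoxetine (final 0.5 nM) for 1 h on ice, then filtered. Desipramine defines nonspecific binding. Single-concentration values are % specific binding remaining at 10 µM. Mean ± SEM of three experiments in triplicate.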

[13] = target: T4, Norepinephrine transporter; assay: Inhibition of [3H]nisoxetine binding to rat norepinephrine transporter at 10 uM; in short: as §3
[14] = target: Sodium-dependent dopamine transporter (Rattus norvegicus) (UniProt P23977); assay: Percent inhibition of [3H]WIN-35428 binding to rat Dopamine transporter at 100 uM
In short: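 Male Sprague-Dawley rat caudate-putamen membranes in modified Krebs-HEPES buffer, pH 7.4. Drug preincubated 5 min, then [3H]WIN 35,428 (final 1.5 nM) added for 1 h on ice, followed by filtration. Value is % inhibition at 100 µM.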

[15] = target: Sodium-dependent dopamine transporter (Rattus norvegicus) (UniProt P23977); assay: Percent inhibition of [3H]DA uptake in rat brain tissue at 100 uM; type: functional, tissue-based; in short: as §2
[16] = target: Sodium-dependent dopamine transporter (Rattus norvegicus) (UniProt P23977); assay: Percent inhibition of [3H]dopamine uptake in rat brain tissue at 100 uM; type: functional, tissue-based; in short: as §2
[17] = target: Sodium-dependent dopamine transporter (Rattus norvegicus) (UniProt P23977); details: Brain, 100 uM
[18] = target: Sodium-dependent dopamine transporter (Rattus norvegicus) (UniProt P23977); details: Brain, 100 uM; remark: listed apart in the source
Mu-type opioid receptor [19] = target: T1, Mu-type opioid receptor; assay: Inhibition of [3H]-DAMGO binding to mu-opioid receptor
[20] = Ratio of binding affinity of mu-opioid receptor and Serotonin transporter
[21] = target: T2, Monoamine transporters; serotonin & dopamine (Homo sapiens); assay: Ratio of binding affinity of dopamine and Serotonin transporters; type: protein assay; in short: as §1
[22] = target: T3, Sodium-dependent dopamine transporter; assay: Inhibition of [3H]-DA uptake in rat brain; type: functional, tissue-based; in short: as §2
[23] = target: T2, Monoamine transporters; serotonin & dopamine (Homo sapiens); assay: Ratio of binding affinity for dopamine and serotonin transporters; type: protein assay; in short: as §1
[24] = Ratio of binding affinity for mu-opioid receptor and dopamine transporter

Sodium-dependent dopamine transporter (Rattus norvegicus), sequence (P23977 whole entry): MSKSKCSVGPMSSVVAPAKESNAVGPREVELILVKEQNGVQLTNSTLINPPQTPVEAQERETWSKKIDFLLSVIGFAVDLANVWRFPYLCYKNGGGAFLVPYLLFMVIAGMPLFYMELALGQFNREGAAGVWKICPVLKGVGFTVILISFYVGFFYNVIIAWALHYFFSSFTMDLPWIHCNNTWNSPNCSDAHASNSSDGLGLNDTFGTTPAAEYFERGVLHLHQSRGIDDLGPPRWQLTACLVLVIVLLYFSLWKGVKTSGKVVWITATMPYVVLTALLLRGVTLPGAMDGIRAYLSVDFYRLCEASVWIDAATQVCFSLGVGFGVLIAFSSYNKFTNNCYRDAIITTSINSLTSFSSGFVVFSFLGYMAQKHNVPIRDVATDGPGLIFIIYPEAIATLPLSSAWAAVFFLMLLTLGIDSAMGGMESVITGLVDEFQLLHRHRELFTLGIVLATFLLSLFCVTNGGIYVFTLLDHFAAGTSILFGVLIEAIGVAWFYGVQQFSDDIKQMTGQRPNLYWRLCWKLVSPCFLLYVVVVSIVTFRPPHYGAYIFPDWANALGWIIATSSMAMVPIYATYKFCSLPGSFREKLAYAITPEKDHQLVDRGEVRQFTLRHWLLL
T3 sequence (P23977 whole entry): as above
T1 sequence (P35372 whole entry): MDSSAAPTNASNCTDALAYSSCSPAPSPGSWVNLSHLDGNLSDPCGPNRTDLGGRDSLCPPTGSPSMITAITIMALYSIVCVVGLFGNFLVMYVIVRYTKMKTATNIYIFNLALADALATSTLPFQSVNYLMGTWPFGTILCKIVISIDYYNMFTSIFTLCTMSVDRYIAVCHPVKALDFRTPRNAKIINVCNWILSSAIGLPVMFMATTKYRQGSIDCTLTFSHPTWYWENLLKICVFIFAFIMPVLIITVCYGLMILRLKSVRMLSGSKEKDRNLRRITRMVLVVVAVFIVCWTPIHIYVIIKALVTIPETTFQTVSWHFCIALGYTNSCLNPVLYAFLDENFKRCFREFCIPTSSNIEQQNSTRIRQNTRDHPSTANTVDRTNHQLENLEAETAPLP
T2 sequence (P31645 whole entry, looked up): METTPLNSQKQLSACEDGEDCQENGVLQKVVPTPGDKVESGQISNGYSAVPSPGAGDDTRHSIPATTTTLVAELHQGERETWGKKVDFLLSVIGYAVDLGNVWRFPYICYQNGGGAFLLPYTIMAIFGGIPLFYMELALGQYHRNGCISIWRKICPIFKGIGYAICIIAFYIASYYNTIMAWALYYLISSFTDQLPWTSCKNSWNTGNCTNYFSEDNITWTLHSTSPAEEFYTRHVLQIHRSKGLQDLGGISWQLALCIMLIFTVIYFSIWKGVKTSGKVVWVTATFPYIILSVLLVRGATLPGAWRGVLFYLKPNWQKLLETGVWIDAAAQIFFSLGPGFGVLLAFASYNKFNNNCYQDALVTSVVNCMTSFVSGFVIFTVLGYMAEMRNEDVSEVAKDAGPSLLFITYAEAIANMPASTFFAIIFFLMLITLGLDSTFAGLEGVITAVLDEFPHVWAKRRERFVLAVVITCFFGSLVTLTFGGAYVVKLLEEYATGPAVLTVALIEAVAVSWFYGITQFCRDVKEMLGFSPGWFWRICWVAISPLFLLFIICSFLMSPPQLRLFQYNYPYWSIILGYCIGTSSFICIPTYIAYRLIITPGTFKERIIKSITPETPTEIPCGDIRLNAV
T2 sequence (Q01959 whole entry, looked up): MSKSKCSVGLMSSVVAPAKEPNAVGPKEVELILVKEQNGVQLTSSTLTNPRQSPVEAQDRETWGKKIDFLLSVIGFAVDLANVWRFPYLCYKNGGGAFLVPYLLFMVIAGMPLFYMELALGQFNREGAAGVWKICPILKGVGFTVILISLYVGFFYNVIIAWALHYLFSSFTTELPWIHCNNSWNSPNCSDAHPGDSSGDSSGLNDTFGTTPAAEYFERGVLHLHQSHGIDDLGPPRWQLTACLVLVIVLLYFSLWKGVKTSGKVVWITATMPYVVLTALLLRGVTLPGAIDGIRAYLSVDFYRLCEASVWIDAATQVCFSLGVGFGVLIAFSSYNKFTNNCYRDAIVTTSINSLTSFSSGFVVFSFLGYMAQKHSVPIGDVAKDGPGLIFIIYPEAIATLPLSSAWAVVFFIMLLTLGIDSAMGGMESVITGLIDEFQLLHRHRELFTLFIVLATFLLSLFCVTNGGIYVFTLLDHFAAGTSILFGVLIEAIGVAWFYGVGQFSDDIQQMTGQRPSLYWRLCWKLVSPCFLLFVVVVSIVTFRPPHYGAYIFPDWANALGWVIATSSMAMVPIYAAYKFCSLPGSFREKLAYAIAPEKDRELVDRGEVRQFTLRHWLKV
T4 sequence (Q9WTR4 whole entry): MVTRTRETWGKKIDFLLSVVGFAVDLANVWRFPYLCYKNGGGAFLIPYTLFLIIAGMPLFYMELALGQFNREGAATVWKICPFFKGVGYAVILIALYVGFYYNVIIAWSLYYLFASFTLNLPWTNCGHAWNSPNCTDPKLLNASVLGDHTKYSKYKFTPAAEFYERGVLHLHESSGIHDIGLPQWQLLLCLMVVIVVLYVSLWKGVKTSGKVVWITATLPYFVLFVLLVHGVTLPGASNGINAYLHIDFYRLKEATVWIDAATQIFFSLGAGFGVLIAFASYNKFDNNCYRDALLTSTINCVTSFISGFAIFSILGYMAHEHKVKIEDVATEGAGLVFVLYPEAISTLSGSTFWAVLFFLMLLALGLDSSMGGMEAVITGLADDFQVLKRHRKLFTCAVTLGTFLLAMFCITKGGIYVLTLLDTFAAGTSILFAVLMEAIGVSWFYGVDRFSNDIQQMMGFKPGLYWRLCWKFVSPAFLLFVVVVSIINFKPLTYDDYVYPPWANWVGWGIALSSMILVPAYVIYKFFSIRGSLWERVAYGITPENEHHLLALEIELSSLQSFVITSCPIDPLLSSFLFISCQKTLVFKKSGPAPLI
Norepinephrine transporter (Rattus norvegicus), sequence (Q9WTR4 as listed by the source): as the sequence (Q9WTR4 whole entry) above

## CN1CCC(C#N)(c2ccc(I)cc2)CC1
Mu-type opioid receptor [1]
  inhibition: 61%
Mu-type opioid receptor [2]
  Ki: 17.3 µM
Mu-type opioid receptor [3]
  inhibition: 93.6%
[4]
  Ratio: 2.07
[5]
  Ratio: 40.2
[6]
  Ratio: 19.4
[7]
  IC50: 36.7 µM

## CCOC(=O)C1(c2ccc(C)cc2)CCN(C)CC1
Mu-type opioid receptor [8]
  Ki: 2.67 µM
[9]
  Ratio: 0.22
[5]
  Ratio: 1.66
[6]
  Ratio: 7.69
[10]
  IC50: 76.2 µM
[11]
  inhibition: 57.6%

## CCOC(=O)C1(c2ccc(I)cc2)CCN(C)CC1
Mu-type opioid receptor [8]
  Ki: 2.35 µM
[5]
  Ratio: 111
[10]
  IC50: 11.1 µM
[12]
  Ki: 519 µM

## CN1CCC(C#N)(c2ccc(F)cc2)CC1
Mu-type opioid receptor [1]
  inhibition: 15%
[13]
  Ki: 101 µM
[14]
  inhibition: 45%
[15]
  inhibition: 8%

## CCOC(=O)C1(c2ccc3ccccc3c2)CCN(C)CC1
[16]
  inhibition: 16%
Mu-type opioid receptor [8]
  Ki: 2.03 µM
[9]
  Ratio: 1.78
[5]
  Ratio: 282
[6]
  Ratio: 158
[10]
  IC50: 3.19 µM and 11.6 µM
[12]
  Ki: 71.1 µM

## CN1CCC(C#N)(c2ccc3ccccc3c2)CC1
[16]
  inhibition: 11%
Mu-type opioid receptor [1]
  inhibition: 61%
Mu-type opioid receptor [2]
  Ki: 15.4 µM
[9]
  Ratio: 6.53
[5]
  Ratio: 123
[6]
  Ratio: 18.9
[11]
  inhibition: 88.1%

## Cc1ccc(C2(C#N)CCN(C)CC2)cc1
Mu-type opioid receptor [8]
  Ki: 40.6 µM
[9]
  Ratio: 0.97
[5]
  Ratio: 2.96
[6]
  Ratio: 3.05
[11]
  inhibition: 103%
[17]
  inhibition: 46%
[18]
  inhibition: 22%

## CCOC(=O)C1(c2ccc(Cl)c(Cl)c2)CCN(C)CC1
[16]
  inhibition: 22%
Mu-type opioid receptor [8]
  Ki: 2.04 µM
[9]
  Ratio: 16.3
[5]
  Ratio: 109
[6]
  Ratio: 6.68
[10]
  IC50: 6.01 µM and 1.4 µM
[12]
  Ki: 74.5 µM

## CCOC(=O)C1(c2ccc(F)cc2)CCN(C)CC1
[16]
  inhibition: 47%
Mu-type opioid receptor [19]
  Ratio: 0.14
[20]
  Ratio: 4.77
[21]
  Ratio: 34.7
[11]
  inhibition: 71.9%

## CN1CCC(C#N)(c2ccc(Cl)cc2)CC1
Mu-type opioid receptor [1]
  inhibition: 51%
Mu-type opioid receptor [2]
  Ki: 36.8 µM
[9]
  Ratio: 1.67
[5]
  Ratio: 0.18
[6]
  Ratio: 4.31
[11]
  inhibition: 106%
[15]
  inhibition: 36%

## CCOC(=O)C1(c2ccc(Cl)cc2)CCN(C)CC1
Mu-type opioid receptor [8]
  Ki: 4.41 µM
[9]
  Ratio: 1.08
[5]
  Ratio: 15.9
[6]
  Ratio: 14.8
[22]
  IC50: 26.9 µM
[12]
  Ki: 601 µM

## CN1CCC(C#N)(c2ccc(Cl)c(Cl)c2)CC1
Mu-type opioid receptor [1]
  inhibition: 46%
[23]
  Ratio: 3.32
Mu-type opioid receptor [8]
  Ki: 40 µM
[24]
  Ratio: 15
[5]
  Ratio: 49.7
[22]
  IC50: 11.1 µM
[11]
  inhibition: 94.1%
